According to ChEMBL document CHEMBL2163203, “Conformationally-locked N-glycosides with selective β-glucosidase inhibitory activity: identification of a new non-iminosugar-type pharmacological chaperone for Gaucher disease” (J Med Chem, 2012):
Active and inactive are the calls of the source. The calls are words filed in the database; no cut-off is given here.

Columns and labels:
[1] = system: Prunus dulcis; test: Inhibition of almond beta-glucosidase at 2 mM after 10 to 30 mins by spectrophotometric analysis
Outline: (§1)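 Enzyme added to substrate with or without inhibitor in phosphate buffer (phosphate–citrate for α-/β-mannosidase and amyloglucosidase) at each enzyme's optimal pH; 10–30 min at 37 °C (55 °C amyloglucosidase), aiming at 10–20% conversion. Stopped with 1 M Na₂CO₃, A405; trehalase stopped by heating, GLC-Trinder added, A492. Ki from Lineweaver–Burk and double-reciprocal analysis, substrate near Km.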

[2] = system: Saccharomyces cerevisiae; test: Inhibition of yeast alpha-glucosidase using at 2 mM after 10 to 30 mins by spectrophotometric analysis; outline: as §1
[3] = system: Canavalia ensiformis; test: Inhibition of jack bean alpha-mannosidase at 2 mM after 10 to 30 mins by spectrophotometric analysis; outline: as §1
[4] = system: Helix pomatia; test: Inhibition of Helix pomatia beta-mannosidase at 2 mM after 10 to 30 mins by spectrophotometric analysis; outline: as §1
[5] = biological target: T1, Uncharacterized protein (Sus scrofa) (UniProt I3LIR5); test: Inhibition of pig trehalase isolated from kidney using alpha,alpha'-trehalose as substrate at 2 mM after 10 to 30 mins by spectrophotometric analysis; outline: as §1
T1 sequence (whole entry): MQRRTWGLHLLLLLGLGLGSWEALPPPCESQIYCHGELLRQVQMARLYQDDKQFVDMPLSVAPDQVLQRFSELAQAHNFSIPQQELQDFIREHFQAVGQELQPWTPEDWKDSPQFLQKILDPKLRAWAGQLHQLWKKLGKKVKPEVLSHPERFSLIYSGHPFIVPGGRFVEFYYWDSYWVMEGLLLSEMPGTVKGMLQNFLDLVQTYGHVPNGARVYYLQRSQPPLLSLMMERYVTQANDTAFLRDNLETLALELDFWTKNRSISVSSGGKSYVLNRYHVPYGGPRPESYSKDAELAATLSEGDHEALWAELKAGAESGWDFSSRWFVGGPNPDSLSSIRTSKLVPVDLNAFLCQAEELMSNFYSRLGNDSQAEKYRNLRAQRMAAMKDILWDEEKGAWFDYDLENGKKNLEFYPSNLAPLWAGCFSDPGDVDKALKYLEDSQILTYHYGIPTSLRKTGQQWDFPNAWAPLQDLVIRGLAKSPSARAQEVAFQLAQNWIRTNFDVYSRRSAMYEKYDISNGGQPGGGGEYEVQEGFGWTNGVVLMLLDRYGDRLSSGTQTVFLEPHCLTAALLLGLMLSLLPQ

[6] = system: Aspergillus niger; test: Inhibition of Aspergillus niger amyloglucosidase at 2 mM after 10 to 30 mins by spectrophotometric analysis; outline: as §1
[7] = system: Penicillium decumbens; test: Inhibition of Penicillium decumbens naringinase at 2 mM after 10 to 30 mins by spectrophotometric analysis; outline: as §1
[8] = biological target: Alpha-galactosidase (Coffea arabica) (UniProt Q42656); test: Inhibition of green coffee alpha galactosidase at 2 mM after 10 to 30 mins by spectrophotometric analysis; outline: as §1
[9] = biological target: Beta-galactosidase (Escherichia coli) (UniProt Q8VNN2); test: Inhibition of Escherichia coli beta galactosidase at 2 mM after 10 to 30 mins by spectrophotometric analysis; outline: as §1
[10] = system: Saccharomyces cerevisiae; test: Inhibition of yeast isomaltase at 2 mM after 10 to 30 mins by spectrophotometric analysis; outline: as §1
[11] = biological target: T2, Lysosomal acid glucosylceramidase (Homo sapiens) (UniProt P04062); test: Inhibition of human beta-glucocerebrosidase at 100 uM relative to control; settings: values are per cent of control
T2 sequence (whole entry): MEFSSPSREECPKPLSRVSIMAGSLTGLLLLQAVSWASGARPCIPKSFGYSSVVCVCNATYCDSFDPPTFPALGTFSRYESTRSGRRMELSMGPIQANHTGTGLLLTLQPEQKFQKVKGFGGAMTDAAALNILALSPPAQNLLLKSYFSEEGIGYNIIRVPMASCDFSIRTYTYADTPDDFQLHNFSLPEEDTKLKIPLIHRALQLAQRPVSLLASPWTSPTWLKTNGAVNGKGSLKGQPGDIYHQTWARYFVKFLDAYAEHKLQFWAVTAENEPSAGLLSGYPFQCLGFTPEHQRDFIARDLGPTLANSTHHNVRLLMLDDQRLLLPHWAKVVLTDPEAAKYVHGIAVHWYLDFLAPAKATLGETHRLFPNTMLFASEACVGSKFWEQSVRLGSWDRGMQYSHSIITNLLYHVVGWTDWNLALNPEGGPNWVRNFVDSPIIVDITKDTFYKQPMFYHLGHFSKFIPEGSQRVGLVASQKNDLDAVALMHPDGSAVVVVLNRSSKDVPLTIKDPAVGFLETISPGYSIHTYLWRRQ

[12] = Competitive inhibition of bovine beta-glucosidase isolated from liver after 10 to 30 mins by Lineweaver-Burk plot analysis; design: species or system Bos taurus; outline: as §1

Chain of Beta-galactosidase (Escherichia coli) (Q8VNN2 whole entry, looked up): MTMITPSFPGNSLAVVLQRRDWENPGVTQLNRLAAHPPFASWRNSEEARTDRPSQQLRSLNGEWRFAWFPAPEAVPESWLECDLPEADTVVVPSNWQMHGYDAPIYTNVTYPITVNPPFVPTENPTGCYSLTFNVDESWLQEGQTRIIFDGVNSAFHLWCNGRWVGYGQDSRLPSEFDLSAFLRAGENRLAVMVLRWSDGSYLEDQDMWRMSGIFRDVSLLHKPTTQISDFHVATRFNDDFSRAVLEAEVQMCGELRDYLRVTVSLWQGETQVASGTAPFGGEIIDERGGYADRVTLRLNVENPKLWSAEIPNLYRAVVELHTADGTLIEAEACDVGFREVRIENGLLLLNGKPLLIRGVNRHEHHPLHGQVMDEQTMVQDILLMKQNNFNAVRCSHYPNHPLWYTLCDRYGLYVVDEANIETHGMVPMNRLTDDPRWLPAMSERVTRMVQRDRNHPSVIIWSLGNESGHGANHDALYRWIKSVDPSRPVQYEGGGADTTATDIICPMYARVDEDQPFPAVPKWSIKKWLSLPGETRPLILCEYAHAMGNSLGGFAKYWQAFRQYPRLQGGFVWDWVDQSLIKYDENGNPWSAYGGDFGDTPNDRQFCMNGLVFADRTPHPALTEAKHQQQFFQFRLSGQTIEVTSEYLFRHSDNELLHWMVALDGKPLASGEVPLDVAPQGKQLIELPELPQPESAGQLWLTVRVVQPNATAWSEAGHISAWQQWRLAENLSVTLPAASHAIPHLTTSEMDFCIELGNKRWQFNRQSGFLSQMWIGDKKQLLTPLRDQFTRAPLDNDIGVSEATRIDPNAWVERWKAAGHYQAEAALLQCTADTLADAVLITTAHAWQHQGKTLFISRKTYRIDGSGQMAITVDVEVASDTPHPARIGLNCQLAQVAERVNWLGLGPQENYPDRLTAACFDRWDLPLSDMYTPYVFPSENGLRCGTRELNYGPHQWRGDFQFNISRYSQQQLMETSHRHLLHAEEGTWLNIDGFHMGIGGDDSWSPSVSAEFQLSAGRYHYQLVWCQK
Chain of Alpha-galactosidase (Coffea arabica) (Q42656 16-378 limits assumed): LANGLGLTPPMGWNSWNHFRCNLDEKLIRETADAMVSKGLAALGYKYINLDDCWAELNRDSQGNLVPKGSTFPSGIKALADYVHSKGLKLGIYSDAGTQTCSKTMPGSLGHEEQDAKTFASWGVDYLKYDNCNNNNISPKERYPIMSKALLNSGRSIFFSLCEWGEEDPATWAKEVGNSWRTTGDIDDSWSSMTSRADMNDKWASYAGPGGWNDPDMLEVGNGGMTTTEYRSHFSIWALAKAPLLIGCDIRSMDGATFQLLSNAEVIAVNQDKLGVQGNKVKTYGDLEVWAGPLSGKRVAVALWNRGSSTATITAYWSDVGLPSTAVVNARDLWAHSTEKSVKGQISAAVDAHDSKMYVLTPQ

Structure (SMILES)	inhibition [1]	inhibition [2]	inhibition [3]	inhibition [4]	inhibition [5]	inhibition [6]	inhibition [7]	inhibition [8]	inhibition [9]	inhibition [10]	residual activity [11]	Ki [12]
CCCCCCCCSC1=N[C@H]2O[C@H](CO)[C@@H](O)[C@H](O)[C@H]2O1	inactive	inactive	inactive	inactive	inactive	inactive	inactive	inactive	inactive	inactive	91%	280 µM
CCCCCCCSC1=N[C@H]2O[C@H](CO)[C@@H](O)[C@H](O)[C@H]2O1	inactive	inactive	inactive	inactive	inactive	inactive	inactive	inactive	inactive	inactive	91%	310 µM
O=C(NCCCCCCSC1=N[C@H]2O[C@H](CO)[C@@H](O)[C@H](O)[C@H]2O1)C12CC3CC(CC(C3)C1)C2	inactive	inactive	inactive	inactive	inactive	inactive	inactive	inactive	inactive	inactive	91%	230 µM
CCCCSC1=N[C@H]2O[C@H](CO)[C@@H](O)[C@H](O)[C@H]2O1	inactive	inactive	inactive	inactive	inactive	inactive	inactive	inactive	inactive	inactive	92%	580 µM

The next compounds have a lower Ki [12] than those just listed; values first:

inhibition [1]	inhibition [2]	inhibition [3]	inhibition [4]	inhibition [5]	inhibition [6]	inhibition [7]	inhibition [8]	inhibition [9]	inhibition [10]	residual activity [11]	Ki [12]	Structure (SMILES)
inactive	inactive	inactive	inactive	inactive	inactive	inactive	inactive	inactive	inactive	88%	210 µM	OC[C@H]1O[C@@H]2N=C(SCc3ccccc3)O[C@@H]2[C@@H](O)[C@@H]1O
inactive	inactive	inactive	inactive	inactive	inactive	inactive	inactive	inactive	inactive	86%	52 µM	CCCCCCCCCCCCCCCCSC1=N[C@H]2O[C@H](CO)[C@@H](O)[C@H](O)[C@H]2O1
inactive	inactive	inactive	inactive	inactive	inactive	inactive	inactive	inactive	inactive	87%	73 µM	CCCCCCCCCCCCSC1=N[C@H]2O[C@H](CO)[C@@H](O)[C@H](O)[C@H]2O1
inactive	inactive	inactive	inactive	inactive	inactive	inactive	inactive	inactive	inactive	97%	220 µM	C=CCSC1=N[C@H]2O[C@H](CO)[C@@H](O)[C@H](O)[C@H]2O1
